Measurements published in ChEMBL document CHEMBL4007396, “New diphenylmethane derivatives as peroxisome proliferator-activated receptor alpha/gamma dual agonists endowed with anti-proliferative effects and mitochondrial activity” (Eur J Med Chem, 2017).
The source made the active and inactive calls. The rule behind the calls is not given here.

Legend:
[1] = target: T1, Peroxisome proliferator-activated receptor alpha (Homo sapiens, UniProt Q07869); experiment: Binding affinity to PPARalpha (unknown origin) assessed as thermodynamic dissociation constant by SPR assay; conditions: read-out: Kd
T1 sequence (Q07869 whole entry): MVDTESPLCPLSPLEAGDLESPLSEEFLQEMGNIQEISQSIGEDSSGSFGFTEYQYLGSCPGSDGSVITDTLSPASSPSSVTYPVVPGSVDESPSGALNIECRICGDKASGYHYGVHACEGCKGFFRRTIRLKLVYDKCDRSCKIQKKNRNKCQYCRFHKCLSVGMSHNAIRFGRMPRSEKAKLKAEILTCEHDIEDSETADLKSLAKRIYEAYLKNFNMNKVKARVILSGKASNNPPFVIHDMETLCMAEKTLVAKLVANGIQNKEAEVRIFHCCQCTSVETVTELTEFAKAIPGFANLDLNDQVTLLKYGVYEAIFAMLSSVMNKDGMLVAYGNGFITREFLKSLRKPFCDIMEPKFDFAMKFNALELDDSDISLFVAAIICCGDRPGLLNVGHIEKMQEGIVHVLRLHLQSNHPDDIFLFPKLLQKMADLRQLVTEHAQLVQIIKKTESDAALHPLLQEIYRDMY

[2] = target: T2, Peroxisome proliferator-activated receptor gamma (Homo sapiens, UniProt P37231); experiment: Binding affinity to PPARgamma (unknown origin) assessed as thermodynamic dissociation constant by SPR assay; conditions: read-out: Kd
T2 sequence (P37231 whole entry): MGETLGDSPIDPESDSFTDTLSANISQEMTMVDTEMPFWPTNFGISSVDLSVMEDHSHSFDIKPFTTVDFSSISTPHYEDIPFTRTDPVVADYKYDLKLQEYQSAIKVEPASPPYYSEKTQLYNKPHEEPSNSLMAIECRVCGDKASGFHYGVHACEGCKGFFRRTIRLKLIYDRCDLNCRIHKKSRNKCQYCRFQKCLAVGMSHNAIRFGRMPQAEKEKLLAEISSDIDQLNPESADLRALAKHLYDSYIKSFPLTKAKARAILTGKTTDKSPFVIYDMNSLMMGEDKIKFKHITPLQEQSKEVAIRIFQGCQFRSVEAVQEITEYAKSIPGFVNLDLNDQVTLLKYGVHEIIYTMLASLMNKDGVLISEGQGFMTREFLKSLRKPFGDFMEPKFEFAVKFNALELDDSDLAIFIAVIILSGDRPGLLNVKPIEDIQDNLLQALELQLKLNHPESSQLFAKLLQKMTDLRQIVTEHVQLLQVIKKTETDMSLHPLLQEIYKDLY

[3] = target: T3, Peroxisome proliferator-activated receptor delta (Homo sapiens, UniProt Q03181); experiment: Binding affinity to PPARdelta (unknown origin) assessed as thermodynamic dissociation constant by SPR assay
T3 sequence (Q03181 whole entry): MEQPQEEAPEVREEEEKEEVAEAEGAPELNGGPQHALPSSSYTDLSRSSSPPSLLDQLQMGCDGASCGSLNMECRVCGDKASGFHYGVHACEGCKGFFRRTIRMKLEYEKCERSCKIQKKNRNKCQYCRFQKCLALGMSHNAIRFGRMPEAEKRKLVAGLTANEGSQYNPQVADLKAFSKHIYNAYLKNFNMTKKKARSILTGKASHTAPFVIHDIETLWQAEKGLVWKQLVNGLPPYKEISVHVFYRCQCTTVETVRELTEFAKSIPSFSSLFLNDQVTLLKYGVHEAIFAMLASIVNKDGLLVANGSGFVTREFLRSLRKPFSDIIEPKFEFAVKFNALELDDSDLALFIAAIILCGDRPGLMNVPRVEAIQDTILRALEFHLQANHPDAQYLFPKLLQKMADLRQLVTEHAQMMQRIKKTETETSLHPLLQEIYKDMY

[4] = target: T2, Peroxisome proliferator-activated receptor gamma; experiment: Transactivation of GAL4-fused human PPARgamma LBD expressed in human HepG2 cells after 20 hrs by luciferase reporter gene assay; format: cell-based
[5] = target: T4, Peroxisome proliferator-activated receptor alpha (Homo sapiens) (UniProt Q07869); experiment: Agonist activity at PPARalpha in human HepG2 cells assessed as increase in CPT1 mRNA level at 1 uM after 24 hrs by RT-PCR method; format: cell-based
T4 sequence (whole entry): T1 sequence (Q07869 whole entry)
How it was run: (§1)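 Serum-free HepG2 exposed 24 h to 1 μM test agent (Wy-14,643 reference at 50 μM). RNA extracted from 1x10⁶ cells; TaqMan real-time RT-PCR for CAC, CPT1 or PPARα, normalized to β-actin. Mean ± SD of three independent duplicate experiments; one-way ANOVA with Bonferroni test.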

[6] = target: T5, Peroxisome proliferator-activated receptor gamma (Homo sapiens) (UniProt P37231); experiment: Agonist activity at PPARgamma in human HT-29 cells assessed as upregulation of p21waf1/cip1 protein expression at 10 uM after 48 hrs by Western blot method; format: cell-based
T5 sequence (whole entry): T2 sequence (P37231 whole entry)
How it was run: (§2)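 HT-29 or HEK293T cells in DMEM/10% FBS treated 48 h with 10 μM compound (DMSO vehicle, final below 0.1%). RIPA lysates (with protease inhibitors), 80 μg protein per lane immunoblotted for p21waf1/cip1 with β-actin loading control; densitometric p21/β-actin ratio, mean ± SD of at least three independent experiments.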

[7] = tested on: HEK-293T; experiment: Effect on p21waf1/cip1 protein expression in HEK293T cells at 10 uM after 48 hrs by Western blot method; format: cell-based; conditions: human; how it was run: as §2
[8] = target: T5, Peroxisome proliferator-activated receptor gamma (Homo sapiens); experiment: Agonist activity at PPARgamma in human HT-29 cells harboring APC mutant assessed as inhibition of Wnt/beta-catenin signaling pathway by measuring decrease in c-Myc level at 10 uM treated for 24 hrs by Western blot method; format: cell-based
How it was run: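 RIPA lysates, 80 μg protein immunoblotted for c-Myc with β-actin loading control; c-Myc/β-actin densitometry, mean ± SD of at least three independent experiments.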

[9] = target: T4, Peroxisome proliferator-activated receptor alpha (Homo sapiens); experiment: Agonist activity at PPARalpha in human HepG2 cells assessed as increase in CAC mRNA level at 1 uM after 24 hrs by RT-PCR method; format: cell-based; how it was run: as §1
[10] = target: T4, Peroxisome proliferator-activated receptor alpha (Homo sapiens); experiment: Agonist activity at PPARalpha in human HepG2 cells assessed as increase in CAC protein expression level at 1 uM after 48 hrs by Western blot method; format: cell-based
How it was run: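 HepG2 serum-depleted 24 h, then treated 48 h with 1 μM compound (Wy-14,643 at 50 μM as reference). Nitrocellulose immunoblots probed for CAC, CPT1 or PPARα with β-actin loading control, chemiluminescent detection; band densitometry expressed as fold change versus untreated cells; three independent experiments.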

[11] = target: T2, Peroxisome proliferator-activated receptor gamma; experiment: Binding affinity to PPARgamma (unknown origin) assessed as kinetic dissociation constant by SPR assay
[12] = tested on: HT-29; experiment: Growth inhibition of human HT-29 cells assessed as cell vitality at 5 to 10 uM up to 72 hrs by hemocytometry relative to control; format: functional; set-up: scale not given: the % may be the effect or the level left
How it was run: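 Exponentially growing HT-29 colon adenocarcinoma cells (D-MEM, 10% FBS, 37 °C, 5% CO2) exposed to vehicle (DMSO, final <0.1%) or 1, 5 and 10 μM compound in 10% FBS medium for 24, 48 and 72 hs; cells washed, trypsinized and counted by Bürker hemocytometer, three counts per well. Viability relative to vehicle; mean ± SD of three independent experiments in duplicate.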

Structure (SMILES)	Kd [1]	Kd [2]	Kd [3]	EC50 [4]	Activity [5]	Activity [6]	Activity [7]	Activity [8]	Activity [9]	Activity [10]	Kd [11]	Activity [12]
C[C@H](Oc1ccc(Cc2ccc(OCc3coc(-c4ccccc4)n3)cc2)cc1)C(=O)O	0.75 nM	4.9 nM	Not Active	300 nM	Active	Active	Non-Toxic	Active	Active	Active	0.099 s⁻¹	
C[C@@H](Oc1ccc(Cc2ccc(OCc3coc(-c4ccccc4)n3)cc2)cc1)C(=O)O	0.86 nM	3.7 nM	Not Active	280 nM	Active	Active	Non-Toxic	Active	Active	Active	0.095 s⁻¹	40 - 60%
